Data from ChEMBL document CHEMBL1135243, “Evaluation of morphogenic regulatory activity of farnesoic acid and its derivatives against Candida albicans dimorphism” (Bioorg Med Chem Lett, 2002).
≈ marks a conversion by molar mass, not a printed value.

Key:
[1] = test system: Candida albicans; assay: In vitro inhibition of yeast-to-hypha transition in candida albicans; No inhibition; format: functional, organism-based
[2] = test system: Candida albicans; assay: In vitro inhibition of yeast cell growth of candida albicans; No inhibition; format: functional, organism-based
[3] = test system: Candida albicans; assay: In vitro inhibition of yeast-to-hypha transition in candida albicans; format: functional, organism-based
[4] = test system: Candida albicans; assay: In vitro inhibition of yeast cell growth of candida albicans; format: functional, organism-based
[5] = test system: Candida albicans; assay: In vitro inhibition of yeast-to-hypha transition in candida albicans at a concentration of 100 ug/mL; format: functional
Method in brief: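 C. albicans ATCC 10231 grown 48 h at 30 °C in YPD, washed twice in sterile water. DMSO stocks diluted in glucose salts (GS) medium, final DMSO below 0.5%. Cells at 10^5 cells/mL in GS with compound, 4 h at 37 °C. Yeast vs hypha (germ tube) percentages counted microscopically on 200 cells from triplicate dishes, relative to 0.5% DMSO control. Highest concentration tested.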

[6] = test system: Candida albicans; assay: In vitro inhibition of yeast cell growth of candida albicans at a concentration of 100 ug/mL; format: functional

Structure (SMILES)	IC50 [1] [µg/mL]	IC50 [2] [µg/mL]	other results
CC(C)=CCC/C(C)=C/CC/C(C)=C/COC(=O)/C=C(\C)CC/C=C(\C)CCC=C(C)C	> 100	> 100	
CC(C)=CCC/C(C)=C/CC/C(C)=C/C(=O)N1CCOCC1			IC50 [3]: 41 µg/mL (≈ 134 µM); IC50 [4]: 87.5 µg/mL (≈ 286 µM)
CC(C)=CCC/C(C)=C/CC/C(C)=C/C(=O)O		> 100	IC50 [3]: 4.56 µg/mL (≈ 19.3 µM)
CC(C)=CCC/C(C)=C/CC/C(C)=C/CC/C(C)=C/C(=O)O [GERANYLGERANOIC ACID]	> 100	> 100	
CC(C)=CCC/C(C)=C/CC/C(C)=C/C(=O)N(C)C			IC50 [3]: 16.9 µg/mL (≈ 64.3 µM); IC50 [4]: 43.7 µg/mL (≈ 166 µM)
CC(C)=CCC/C(C)=C/CC/C(C)=C/C(=O)OCc1ccccc1	> 100	> 100	
CC(C)=CCC/C(C)=C/CC/C(C)=C/C(N)=O			IC50 [3]: 20.7 µg/mL (≈ 88 µM); IC50 [4]: 26.3 µg/mL (≈ 112 µM)
CC(C)=CCC/C(C)=C/CC/C(C)=C\C(=O)O		> 100	inhibition at 100 µg/mL [5]: 18%
CC(C)=CCC/C(C)=C/CC/C(C)=C/CO [FARNESOL]			IC50 [3]: 2.82 µg/mL (≈ 12.7 µM); inhibition at 100 µg/mL [6]: 35%
CC(C)=CCC/C(C)=C/C(=O)O	> 100		inhibition at 100 µg/mL [6]: 57%

Continued, in another order:

IC50 [1] [µg/mL]	Structure (SMILES)	IC50 [2] [µg/mL]	other results
> 100	COC(=O)/C=C(\C)CC/C=C(\C)CCC=C(C)C	> 100	
> 100	CC(C)=CCC/C(C)=C/CC/C(C)=C/C(=O)OCC=C(C)C	> 100	
> 100	CNC(=O)/C=C(\C)CC/C=C(\C)CCC=C(C)C	> 100	
> 100	CC(C)=CCC/C(C)=C/CC/C(C)=C/C(=O)OC/C=C(\C)CCC=C(C)C	> 100	
> 100	C=CCOC(=O)/C=C(\C)CC/C=C(\C)CCC=C(C)C	> 100	
> 100	C=CCNC(=O)/C=C(\C)CC/C=C(\C)CCC=C(C)C	> 100	
> 100	CC(C)=CCC/C(C)=C/CC/C(C)=C/C(=O)OC/C=C/c1ccccc1	> 100	
